From ChEMBL document CHEMBL1124394, “Synthesis and biological evaluation of 14-alkoxymorphinans. 2. (-)-N-(cyclopropylmethyl)-4,14-dimethoxymorphinan-6-one, a selective mu opioid receptor antagonist” (J Med Chem, 1989)
Values joined by “and” are separate entries in the source; they are usually repeats but may differ in a detail not shown here. Equal values may be shown once.

Legend:
[1] = test system: Oryctolagus cuniculus; test: Percent change of volume in the respiratory activity was measured in rabbit at the 1 mg/kg dose given intravenously; type: functional; details: route intravenous
Method in brief: (§1)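 Rabbits were dosed iv in saline (1.5 mL/kg); 1 N HCl was sometimes added to dissolve the compound. Percent change (±SE) in respiratory volume and rate was recorded.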

[2] = test system: Oryctolagus cuniculus; test: Percent change of rate in the respiratory activity was measured in rabbit at the 1 mg/kg dose given intravenously; type: functional; details: route intravenous; method in brief: as §1
[3] = target: Delta-type opioid receptor (Rattus norvegicus) (UniProt P33533); details: Vas deferens
Chain of Delta-type opioid receptor (Rattus norvegicus) (P33533 whole entry): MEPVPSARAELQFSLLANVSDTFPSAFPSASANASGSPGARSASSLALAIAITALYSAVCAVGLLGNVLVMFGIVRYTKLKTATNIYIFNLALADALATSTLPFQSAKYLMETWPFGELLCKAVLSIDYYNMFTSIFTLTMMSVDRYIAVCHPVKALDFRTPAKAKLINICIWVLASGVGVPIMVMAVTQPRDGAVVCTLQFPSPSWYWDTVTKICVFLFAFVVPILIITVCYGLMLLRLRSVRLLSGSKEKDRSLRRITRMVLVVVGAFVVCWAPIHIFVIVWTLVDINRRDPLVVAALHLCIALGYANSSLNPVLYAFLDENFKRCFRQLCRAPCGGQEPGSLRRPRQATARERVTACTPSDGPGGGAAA

[4] = target: Kappa-type opioid receptor (Cavia porcellus) (UniProt P41144)
Chain of Kappa-type opioid receptor (Cavia porcellus) (P41144 whole entry): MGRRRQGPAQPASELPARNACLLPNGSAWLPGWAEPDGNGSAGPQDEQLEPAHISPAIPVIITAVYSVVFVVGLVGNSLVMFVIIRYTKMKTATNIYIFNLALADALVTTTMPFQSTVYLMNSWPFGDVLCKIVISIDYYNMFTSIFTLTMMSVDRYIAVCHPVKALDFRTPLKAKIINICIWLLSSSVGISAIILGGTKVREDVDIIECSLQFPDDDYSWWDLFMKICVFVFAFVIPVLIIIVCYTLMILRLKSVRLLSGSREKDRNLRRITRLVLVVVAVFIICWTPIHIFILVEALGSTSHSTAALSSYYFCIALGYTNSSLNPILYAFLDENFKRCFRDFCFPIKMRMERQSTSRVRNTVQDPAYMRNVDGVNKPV

[5] = target: Kappa-type opioid receptor (Mus musculus) (UniProt P33534); details: Vas deferens
Chain of Kappa-type opioid receptor (Mus musculus) (P33534 whole entry): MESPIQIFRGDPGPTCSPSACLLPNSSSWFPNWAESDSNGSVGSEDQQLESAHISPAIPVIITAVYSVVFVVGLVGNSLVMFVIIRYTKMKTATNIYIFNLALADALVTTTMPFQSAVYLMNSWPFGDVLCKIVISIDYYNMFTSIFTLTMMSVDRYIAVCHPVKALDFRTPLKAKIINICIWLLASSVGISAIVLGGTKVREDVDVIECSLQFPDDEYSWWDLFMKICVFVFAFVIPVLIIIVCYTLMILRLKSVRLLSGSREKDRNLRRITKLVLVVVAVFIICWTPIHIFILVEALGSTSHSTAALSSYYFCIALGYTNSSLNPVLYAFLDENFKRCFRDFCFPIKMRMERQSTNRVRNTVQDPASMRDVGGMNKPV

[6] = target: Mu-type opioid receptor (Cavia porcellus) (UniProt P97266)
Chain of Mu-type opioid receptor (Cavia porcellus) (P97266 whole entry): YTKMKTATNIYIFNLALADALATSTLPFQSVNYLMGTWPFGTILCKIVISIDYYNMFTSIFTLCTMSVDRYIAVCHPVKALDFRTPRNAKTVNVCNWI

[7] = target: Mu-type opioid receptor (Rattus norvegicus) (UniProt P33535); details: Vas deferens
Chain of Mu-type opioid receptor (Rattus norvegicus) (P33535 whole entry): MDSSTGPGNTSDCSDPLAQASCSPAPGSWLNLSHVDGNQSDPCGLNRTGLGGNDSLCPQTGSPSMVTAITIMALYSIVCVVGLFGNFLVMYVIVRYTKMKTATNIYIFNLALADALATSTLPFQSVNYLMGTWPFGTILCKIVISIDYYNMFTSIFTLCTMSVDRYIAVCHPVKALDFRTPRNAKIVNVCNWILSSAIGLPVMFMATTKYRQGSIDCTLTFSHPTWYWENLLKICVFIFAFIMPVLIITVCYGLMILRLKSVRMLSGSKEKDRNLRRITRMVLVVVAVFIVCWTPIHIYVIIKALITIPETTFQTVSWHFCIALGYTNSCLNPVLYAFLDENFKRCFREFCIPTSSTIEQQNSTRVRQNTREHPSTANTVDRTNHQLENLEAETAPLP

[8] = target: Delta-type opioid receptor (Mus musculus) (UniProt P32300); details: Vas deferens
Chain of Delta-type opioid receptor (Mus musculus) (P32300 whole entry): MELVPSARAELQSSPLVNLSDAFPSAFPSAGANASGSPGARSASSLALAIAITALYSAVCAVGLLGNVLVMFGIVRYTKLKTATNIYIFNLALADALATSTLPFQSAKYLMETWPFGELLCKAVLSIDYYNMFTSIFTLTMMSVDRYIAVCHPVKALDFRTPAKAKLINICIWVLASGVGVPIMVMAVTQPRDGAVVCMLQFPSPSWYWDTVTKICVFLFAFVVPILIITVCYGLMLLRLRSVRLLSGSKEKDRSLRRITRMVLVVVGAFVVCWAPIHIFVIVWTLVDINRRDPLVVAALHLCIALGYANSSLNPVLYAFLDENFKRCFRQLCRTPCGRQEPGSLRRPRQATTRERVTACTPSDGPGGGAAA

[9] = target: Mu-type opioid receptor (Mus musculus) (UniProt P42866); details: Vas deferens
Chain of Mu-type opioid receptor (Mus musculus) (P42866 whole entry): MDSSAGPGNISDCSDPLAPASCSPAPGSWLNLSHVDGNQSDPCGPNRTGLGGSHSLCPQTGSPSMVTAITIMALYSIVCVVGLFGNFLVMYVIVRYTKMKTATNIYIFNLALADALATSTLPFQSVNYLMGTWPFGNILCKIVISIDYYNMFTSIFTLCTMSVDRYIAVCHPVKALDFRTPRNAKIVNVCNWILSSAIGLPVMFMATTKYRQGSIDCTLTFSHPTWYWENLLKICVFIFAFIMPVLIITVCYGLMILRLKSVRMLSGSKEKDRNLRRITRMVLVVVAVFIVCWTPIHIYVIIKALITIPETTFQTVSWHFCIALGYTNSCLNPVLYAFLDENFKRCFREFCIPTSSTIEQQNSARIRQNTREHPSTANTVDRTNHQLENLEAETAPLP

[10] = test system: Mus musculus; test: Percent reduction of analgesia induced by U-50,488 at 15 mg/kg after sc administration was measured in mice; type: functional; details: route subcutaneous
Method in brief: (§2)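 Mice received the opioid agonist sc (morphine 10 mg/kg or U-50,488 15 mg/kg), then the test compound sc 20 min later in saline (10 mL/kg). Writhing was then induced with acetic acid. Read-out was percent reduction of agonist-induced analgesia.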

[11] = test system: Mus musculus; test: Percent reduction of analgesia induced by morphine at 10 mg/kg after sc administration was measured in mice; type: functional; details: route subcutaneous; method in brief: as §2
[12] = test system: Oryctolagus cuniculus; test: Percent change of volume in the respiratory activity was measured in rabbit at the 0.1 mg/kg dose given intravenously; type: functional; details: route intravenous; method in brief: as §1
[13] = test system: Oryctolagus cuniculus; test: Percent change of rate in the respiratory activity was measured in rabbit at the 0.1 mg/kg dose given intravenously; type: functional; details: route intravenous; method in brief: as §1
[14] = test system: Oryctolagus cuniculus; test: Percent change of rate in the respiratory activity was measured in rabbit at 0.1 mg/kg dose given intravenously; type: functional; details: route intravenous; method in brief: as §1
[15] = target: Opioid receptor (Rattus norvegicus, UniProt P33533+P34975+P33535); test: Inhibition of [3H]naloxone binding to opioid receptor in presence of NaCl; type: protein assay
Method in brief: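 Rat (male F1-albino, 140–180 g) whole brain minus cerebellum, homogenised in ice-cold 50 mmol/L Tris-HCl pH 7.4 with NaCl, centrifuged 18000g 10 min and rehomogenised. Nonspecific binding defined with 1 μmol/L levallorphan. Competitor tested at ≥5 concentrations in duplicate, two independent runs. IC50 taken graphically or from a least-squares sigmoid fit.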

Which Volume change [1] does the source give for `COc1cccc2c1[C@]13CCN(CC4CC4)[C@H](C2)[C@]1(OC)CCC(=O)C3` [CYPRODIME] here?
Its Volume change is 21%.

And the Rate change [2]?
Its Rate change is -6.9%.

What about the Ke [3] of the same compound?
The Ke was 4.56 µM.

And the Ke [4]?
Its Ke is 1160 nM.

What about the Ke [5] of the same compound?
The Ke was 1550 nM.

And the Ke [6]?
The Ke was 31 nM.

What about the Ke [7] of the same compound?
Its Ke is 61.6 nM.

What about the Ke [8] of the same compound?
Its Ke is 6.11 µM.

And the Ke [9]?
The Ke was 55.4 nM.

Which results are given for `C=CCN1CC[C@]23c4c5ccc(O)c4O[C@H]2C(=O)CC[C@@]3(O)[C@H]1C5` [NALOXONE]?
Reduction [10]: 83%; Reduction [11]: 87%; Volume change [12]: 23%; Rate change [13]: 7.3%

`O=C1CC[C@@]2(O)[C@H]3Cc4ccc(O)c5c4[C@@]2(CCN3CC2CC2)[C@H]1O5` [NALTREXONE] was tested. Which Reduction [10] did it give?
The Reduction was 19%.

And the Reduction [11]?
The Reduction was 94%.

What about the Rate change [14] of the same compound?
Its Rate change is 7.5%.

How did the IC50 [15] turn out when `C=CCN1CC[C@]23CCCC[C@H]2[C@H]1Cc1ccc(O)cc13` [LEVALLORPHAN] was run?
Its IC50 is 1.1 nM and 0.54 nM.
